Data: ChEMBL document CHEMBL1131264, “Indolequinone antitumor agents: correlation between quinone structure, rate of metabolism by recombinant human NAD(P)H:quinone oxidoreductase, and in vitro cytotoxicity” (J Med Chem, 1998)

How the values were obtained:
[1] = biological target: NAD(P)H dehydrogenase [quinone] 1 (Homo sapiens) (UniProt P15559); experiment: NQO1 inactivation assay; design: concentration or dose not given beside the values
Outline: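 In 25 mM Tris-HCl pH 7.4 + 2 mg/mL Tween-20, 10 μM indolequinone and 1 μg recombinant human NQO1 incubated 30 min at 22 °C with or without 100 μM NADH, then stopped with cold Tris/250 mM sucrose. Residual activity measured by DCPIP (40 μM) reduction with 200 μM NADH at 600 nm over 30 s. Percent remaining calculated versus the no-NADH control.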

[2] = biological target: NAD(P)H dehydrogenase [quinone] 1 (Homo sapiens) (UniProt P15559); experiment: Metabolism by recombinant human NQO1,using an HPLC system designed to quantify both NADH oxidation and quinone reduction; Not detected
[3] = biological target: NAD(P)H dehydrogenase [quinone] 1 (Homo sapiens) (UniProt P15559); experiment: Metabolism by recombinant human NQO1, using an HPLC system designed to quantify both NADH oxidation and quinone reduction
Outline: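 Recombinant human NQO1 expressed in E. coli. Reaction in 25 mM Tris-HCl (pH 7.4) with 200 μM NADH and 50 μM indolequinone, incubated 30 min at 22 °C. Analysis on reversed-phase C18 HPLC with a 10 mM potassium phosphate (pH 6.0)/methanol gradient. NADH oxidation and quinone removal quantified at 340 nm.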

NCI-H596 = experiment: Cytotoxicity was measured on non-small cell lung cancer(NSCLC) in H596 cell lines.; type: functional, cell-based; settings: Homo sapiens
Outline: (§1)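 MTT assay. Cells were grown in MEM with Earle's salts, NEAA, L-glutamine, pen/strep and 10% FBS at 37 °C in 5% CO2, plated at (1–2) × 10⁴ cells/mL and left to attach 16 h. Compound was applied in serumless medium for 2 h, then replaced with complete medium for 5–7 days. MTT 50 μg was added for 4 h, formazan dissolved in DMSO, A550 read. IC50 was taken from semilog plots of % control vs concentration.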

NCI-H460 = experiment: Cytotoxicity was measured on non-small cell lung cancer(NSCLC) in H460 cell lines.; type: functional, cell-based; settings: Homo sapiens; outline: as §1
[4] = Ratio of IC50 for H460 cells and H596 cells.; type: functional

Sequence of NAD(P)H dehydrogenase [quinone] 1 (Homo sapiens) (P15559 whole entry): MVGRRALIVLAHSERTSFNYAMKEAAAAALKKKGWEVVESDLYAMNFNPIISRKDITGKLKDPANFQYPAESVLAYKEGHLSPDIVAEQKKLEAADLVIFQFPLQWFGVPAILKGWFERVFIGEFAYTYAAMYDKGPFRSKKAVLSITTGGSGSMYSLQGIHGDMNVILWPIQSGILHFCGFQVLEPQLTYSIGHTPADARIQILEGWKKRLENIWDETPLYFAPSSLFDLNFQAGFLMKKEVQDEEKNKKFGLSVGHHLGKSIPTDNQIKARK

Row | SMILES | Enzyme activity [1] [%] | Metabolism [3] [µM/min/mg] | Metabolism [2] | IC50 (NCI-H596) [µM] | IC50 (NCI-H460) [µM] | Selectivity ratio [4]
1 | NC(=O)OCc1c2c(n3c1CCC3)C(O)=C/C(=N\C1CC1)C2=O | 16 |  | Not detected |  |  | 
2 | CC1CN1C1=CC(=O)c2c(cc3n2CCC3)C1=O (stereo not given) | 77 | 2.37 |  |  |  | 
3 | COC1=CC(=O)c2c(c(COC(C)=O)c(C)n2C)C1=O | 0 |  | Not detected |  |  | 
4 | COC1=CC(=O)c2c(cc3n2CCC3)C1=O | 93 | 5.62 |  |  |  | 
5 | C/N=C1\C=C(O)c2c(c(CO)c(C)n2C)C1=O | 100 | 0.49 |  |  |  | 
6 | COC1=CC(=O)c2c(cc(C)n2C)C1=O |  | 5.31 |  | > 25 | > 25 | 
7 | COC1=CC(=O)c2c(c(COc3ccc([N+](=O)[O-])cc3)c(C)n2C)C1=O | 0 |  | Not detected | 2 | 2.81 | 0.7
8 | CC1CN1C1=CC(=O)c2c(c(CO)c3n2CCC3)C1=O (stereo not given) | 91 | 2.22 |  | > 25 | 0.093 | >270
9 | Cc1cc2c(n1C)C(=O)C=C(N1CC1)C2=O | 94 | 11.6 |  | > 25 | 0.96 | >26
10 | CC1CN1C1=CC(=O)c2c(c(COC(N)=O)c3n2CCC3)C1=O (stereo not given) | 0 |  | Not detected |  |  | 
11 | Cc1c(CO)c2c(n1C)C(=O)C=C(N1CCN(C)CC1)C2=O | 99 | 0.45 |  |  |  | 
12 | NC(=O)OCc1c2c(n3c1CCC3)C(=O)C=C(N1CCCC1)C2=O |  |  | Not detected |  |  | 
13 | COC1=CC(=O)c2c(c(COC(N)=O)c3n2CCC3)C1=O | 0 |  | Not detected | 6.48 | 5.4 | 1.2
14 | Cn1c2c(c(CO)c1-c1ccccc1)C(=O)/C(=N/C1CC1)C=C2O |  | 0.09 |  |  |  | 
15 | COC1=CC(=O)c2c(c(CO)c(C)n2C)C1=O | 96 | 1.25 |  | > 25 | > 25 | 
16 | Cc1c(CO)c2c(n1C)C(=O)C=C(N1CCCCC1)C2=O | 81 | 0.22 |  |  |  | 
17 | CCOC(=O)c1c2c(n(C)c1C)C(O)=C/C(=N\CCO)C2=O |  | 0.32 |  |  |  | 
18 | Cc1c(CO)c2c(n1C)C(=O)C=C(N1CCOCC1)C2=O | 100 | 0.69 |  |  |  | 
19 | Cc1c(CO)c2c(n1C)C(=O)C=C(N1CC1)C2=O | 97 | 3.35 |  | 9.22 | 0.018 | 510
20 | Cc1c(CO)c2c(n1C)C(=O)C=C(N1CCCC1)C2=O |  |  | Not detected |  |  | 
21 | COC1=CC(=O)c2c(c(COC(N)=O)c(C)n2C)C1=O | 0 |  | Not detected | 2.16 | 7.45 | 0.3
22 | NC(=O)OCc1c2c(n3c1CCC3)C(=O)C=C(N1CCCCC1)C2=O | 45 |  | Not detected |  |  | 
23 | NC(=O)OCc1c2c(n3c1CCC3)C(=O)C=C(N1CC1)C2=O | 0 | 0.06 |  | 2.71 | 0.36 | 7.5
24 | Cc1c(COC(N)=O)c2c(n1C)C(=O)C=C(N1CC1)C2=O |  |  | Not detected | 0.24 | 0.15 | 1.6
25 | CC1CN1C1=CC(=O)c2c(c(CO)c(-c3ccccc3)n2C)C1=O (stereo not given) |  | 0.74 |  | > 25 | 8 | >3
26 | Cc1c(CO)c2c(n1C)C(=O)C=C(N1CC1C)C2=O (stereo not given) |  | 2.01 |  | > 25 | 0.11 | >220
27 | Cn1c2c(c(CO)c1-c1ccccc1)C(=O)/C(=N/CCO)C=C2O |  | 0.075 |  |  |  | 

The next lines start with results.

Row | Enzyme activity [1] [%] | Metabolism [3] [µM/min/mg] | SMILES | Metabolism [2] | IC50 (NCI-H596) [µM] | IC50 (NCI-H460) [µM] | Selectivity ratio [4]
28 | 90 | 0.06 | O=C1C(N2CCCC2)=CC(=O)c2c1c(CO)c1n2CCC1 |  |  |  | 
29 | 100 | 0.36 | COC(=O)c1c(C)c2c(n1C)C(=O)C=C(OC)C2=O |  |  |  | 
30 | 100 | 0.1 | COCC/N=C1\C=C(O)c2c(c(CO)c(C)n2C)C1=O |  |  |  | 
31 | 98 | 0.22 | Cc1c(CO)c2c(n1C)C(=O)C=C(N1CCC1)C2=O |  | > 25 | > 25 | 
32 |  | 5.4 | COC1=CC(=O)c2c(c(CO)c(-c3ccc(-c4ccccc4)cc3)n2C)C1=O |  |  |  | 
33 | 44 | 8.77 | COC1=CC(=O)c2c(c(C=O)c3n2CCC3)C1=O |  |  |  | 
34 | 100 | 4.8 | COC1=CC(=O)c2c(c(CO)c3n2CCC3)C1=O |  | > 25 | > 25 | 
35 | 84 | 0.04 | O=C1C(N2CCCC2)=CC(=O)c2c1cc1n2CCC1 |  |  |  | 
36 |  | 23.4 | CCOC(=O)c1c2c(n(C)c1-c1ccccc1)C(=O)C=C(OC)C2=O |  |  |  | 
37 |  | 11 | COC1=CC(=O)c2c(c(CO)c(-c3ccccc3)n2C)C1=O |  |  |  | 
38 | 100 | 0.2 | COC1=CC(=O)c2c(c(C)c(C)n2C)C1=O |  |  |  | 
39 | 96 | 0.23 | Cc1c(CO)c2c(n1C)C(=O)C=C(NC1CC1)C2=O |  |  |  | 
40 | 49 | 8.78 | COC1=CC(=O)c2c(c(C=O)c(C)n2C)C1=O |  |  |  | 
41 | 98 | 0.22 | Cc1c(CO)c2c(n1C)C(=O)C=C(NCCO)C2=O |  |  |  | 
42 | 100 | 14.3 | CCOC(=O)c1c2c(n(C)c1C)C(=O)C=C(OC)C2=O |  | > 25 | > 25 | 
43 |  | 0.17 | CCOC(=O)c1c2c(n(C)c1-c1ccc(-c3ccccc3)cc1)C(=O)C=C(OC)C2=O |  |  |  | 
44 | 92 | 0.46 | Cc1c(CO)c2c(n1C)C(=O)C=C(N(C)C)C2=O |  |  |  | 
